Data from ChEMBL document CHEMBL1123360, “Oxidation of 4-aryl- and 4-alkyl-substituted 2,6-dimethyl-3,5-bis(alkoxycarbonyl)-1,4-dihydropyridines by human liver microsomes and immunochemical evidence for the involvement of a form of cytochrome P-450” (J Med Chem, 1986).
Blank lines part the entries; values can stand above or below the compound they belong to.

Assays:
Cytochrome P450 3A4 [1] = molecular target: T1, Cytochrome P450 3A4 (Homo sapiens, UniProt P08684); assay: Rate of Oxidation in human liver microsomes is measured as mean (nmol product) formed / min per nmol cytochrome P-450
T1 sequence (P08684 whole entry): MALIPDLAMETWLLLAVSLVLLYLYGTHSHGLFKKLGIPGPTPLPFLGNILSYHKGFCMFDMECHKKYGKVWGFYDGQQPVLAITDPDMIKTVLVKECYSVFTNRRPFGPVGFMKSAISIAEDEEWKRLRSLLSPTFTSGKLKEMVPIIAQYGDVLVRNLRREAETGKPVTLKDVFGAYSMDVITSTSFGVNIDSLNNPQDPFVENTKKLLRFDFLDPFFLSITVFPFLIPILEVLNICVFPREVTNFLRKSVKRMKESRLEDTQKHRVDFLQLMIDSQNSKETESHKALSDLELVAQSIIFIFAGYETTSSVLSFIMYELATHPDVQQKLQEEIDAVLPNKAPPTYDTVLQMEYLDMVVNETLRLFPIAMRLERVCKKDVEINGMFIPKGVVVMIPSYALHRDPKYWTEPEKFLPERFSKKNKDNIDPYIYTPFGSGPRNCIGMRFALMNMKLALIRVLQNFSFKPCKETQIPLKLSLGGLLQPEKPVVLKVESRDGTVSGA

[2] = Percent inhibition of human liver microsome cytochrome P-450 mediated hexobarbital 3'-hydroxylase activity in the presence of NADPH; conditions: microsomes
In short: (§1)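 Human liver microsomes (sample HL 95) preincubated with test compound (50 μM) plus NADPH-generating system for 20 min at 37 °C. […] Activity measured afterwards; values corrected for inhibition by methanol solvent alone.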

[3] = Percent inhibition of human liver microsome cytochrome P-450 mediated phenacetin O-deethylase activity without NADPH; Phenacetin O-deethylase activity inhibited by 40%; conditions: microsomes
Cytochrome P450 3A4 [4] = molecular target: T1, Cytochrome P450 3A4; assay: Percent inhibition of human liver microsome cytochrome P-450 mediated nifedipine oxidase activity without NADPH; conditions: microsomes
In short: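 Microsomes (HL 95, 500 pmol P-450 in 0.5 mL 50 mM potassium phosphate, pH 7.85) preincubated 20 min at 37 °C with compound (50 μM) without NADPH-generating system. […] Values corrected for methanol solvent.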

Cytochrome P450 3A4 [5] = molecular target: T1, Cytochrome P450 3A4; assay: Percent inhibition of human liver microsome cytochrome P-450 mediated nifedipine oxidase activity in the presence of NADPH; conditions: microsomes; in short: as §1
[6] = Percent inhibition of human liver microsome cytochrome P-450 mediated phenacetin O-deethylase activity in the presence of NADPH; conditions: microsomes; in short: as §1
Cytochrome P450 3A4 [7] = molecular target: T1, Cytochrome P450 3A4; assay: Rate of Oxidation in human liver microsomes as mean (nmol product) formed/min/nmol cytochrome P-450; e denotes Product not separated with HPCL system; format: ADME, Microsome
In short: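 NADPH-fortified human liver microsomes (HL 94, HL 95, HL 96; usually 50 pmol P-450), substrate 0.2 mM, 100 mM potassium phosphate pH 7.85, 37 °C, 10 min, amber vials. Stopped with Na2CO3/NaCl pH 10.5 and extracted into CH2Cl2. Pyridine product quantified by isocratic reversed-phase HPLC (UV 254 and/or 280 nm) against external standards by peak height. Value is the mean with range over the three samples.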

SMILES: CCOC(=O)C1=C(C)N=C(C)/C(=C(/O)OCC)C1CC (stereo unspecified)
Inhibition [2]: 82%
Inhibition [3]: 40%
Inhibition (Cytochrome P450 3A4 [4]): 45%
Inhibition (Cytochrome P450 3A4 [5]): 89%
Rate of oxidation (Cytochrome P450 3A4 [1]): 0.12

SMILES: COC(=O)C1=C(C)N=C(C)/C(=C(/O)OC)C1Cc1ccccc1 (stereo unspecified)
Inhibition [2]: 80%
Inhibition [6]: 50%
Inhibition (Cytochrome P450 3A4 [4]): 25%
Inhibition (Cytochrome P450 3A4 [5]): 86%
Rate of oxidation (Cytochrome P450 3A4 [1]): 0.25

SMILES: COC(=O)C1=C(C)N=C(C)/C(=C(/O)OC)C1c1ccc(C(F)(F)F)cc1 (stereo unspecified)
Rate of oxidation (Cytochrome P450 3A4 [1]): 0.45

SMILES: COC(=O)C1=C(C)N=C(C)/C(=C(/O)OC)C1C1CC=CCC1 (stereo unspecified)
Inhibition [2]: 82%
Inhibition [6]: 59%
Inhibition (Cytochrome P450 3A4 [4]): 27%
Inhibition (Cytochrome P450 3A4 [5]): 86%
Rate of oxidation (Cytochrome P450 3A4 [1]): 0.12

SMILES: COC(=O)C1=C(C)N=C(C)/C(=C(/O)OC)C1C(C)C (stereo unspecified)
Inhibition [2]: 73%
Inhibition [6]: 55%
Inhibition (Cytochrome P450 3A4 [4]): 32%
Inhibition (Cytochrome P450 3A4 [5]): 89%
Rate of oxidation (Cytochrome P450 3A4 [7]): Not separated

SMILES: COC(=O)C1=C(C)N=C(C)/C(=C(/O)OC)C1c1c(F)c(F)cc(F)c1F (stereo unspecified)
Rate of oxidation (Cytochrome P450 3A4 [1]): 0.98

Now from value to compound:

Rate of oxidation (Cytochrome P450 3A4 [1]): 0.51
SMILES: CCOC(=O)C1=C(C)NC(C)=C(C(=O)OCC)C1c1ccccc1

Rate of oxidation (Cytochrome P450 3A4 [1]): 0.53
SMILES: COC(=O)C1=C(C)NC(C)=C(C(=O)OC)C1c1ccccc1

Rate of oxidation (Cytochrome P450 3A4 [1]): 0.41
SMILES: COC(=O)C1=C(C)N=C(C)/C(=C(\O)OC)C1c1cccc(C#N)c1 (stereo unspecified)

Rate of oxidation (Cytochrome P450 3A4 [1]): 0.51
SMILES: COC(=O)C1=C(C)N=C(C)/C(=C(\O)OC)C1c1ccc(C)cc1 (stereo unspecified)

Rate of oxidation (Cytochrome P450 3A4 [1]): 0.67
SMILES: CCCCCO/C(O)=C1\C(C)=NC(C)=C(C(=O)OCCOCCC)C1c1cccc([N+](=O)[O-])c1 (stereo unspecified)

Rate of oxidation (Cytochrome P450 3A4 [1]): 0.76
SMILES: COC(=O)C1=C(C)N=C(C)/C(=C(/O)OC)C1c1c(F)cccc1Cl (stereo unspecified)

Rate of oxidation (Cytochrome P450 3A4 [1]): 0.5
SMILES: COC(=O)C1=C(C)N=C(C)/C(=C(/O)OC)C1c1cccc(Cl)c1 (stereo unspecified)

Rate of oxidation (Cytochrome P450 3A4 [1]): 0.61
SMILES: COC(=O)C1=C(C)N=C(C)/C(=C(/O)OC)C1c1ccc(Cl)c([N+](=O)[O-])c1 (stereo unspecified)

Rate of oxidation (Cytochrome P450 3A4 [1]): 0.52
SMILES: CCOC(=O)C1=C(C)NC(C)=C(C(=O)OC)C1c1cccc([N+](=O)[O-])c1 (stereo unspecified) [NITRENDIPINE]
